Data as given in BindingDB's records for doi:10.1021/jm00346a020 (1982).

How the values were obtained:
Dihydrofolate reductase [1] = target: T1, Dihydrofolate reductase (Gallus gallus, UniProt P00378); test: Inhibitory activity against chicken dihydrofolate reductase at pH 7.2.
T1 sequence (P00378 whole entry): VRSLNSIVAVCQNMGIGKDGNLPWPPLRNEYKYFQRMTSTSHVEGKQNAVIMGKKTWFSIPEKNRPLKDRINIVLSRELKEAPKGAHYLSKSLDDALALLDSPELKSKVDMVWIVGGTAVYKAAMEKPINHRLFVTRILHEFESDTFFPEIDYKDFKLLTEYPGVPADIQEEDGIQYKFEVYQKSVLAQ

Dihydrofolate reductase [2] = target: T2, Dihydrofolate reductase (Bos taurus, UniProt P00376); test: Inhibitory activity against bovine liver dihydrofolate reductase at pH 7.2.
T2 sequence (P00376 whole entry): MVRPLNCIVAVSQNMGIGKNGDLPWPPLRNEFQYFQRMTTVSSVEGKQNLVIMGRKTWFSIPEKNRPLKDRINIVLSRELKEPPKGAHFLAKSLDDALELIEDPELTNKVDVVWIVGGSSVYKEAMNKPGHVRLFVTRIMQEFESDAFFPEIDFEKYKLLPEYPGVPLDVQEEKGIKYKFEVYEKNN

Dihydrofolate reductase [3] = target: T2, Dihydrofolate reductase; test: Inhibitory activity against bovine liver Dihydrofolate reductase at pH 7.2.
Procedure, shortened: (§1)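 DHFR from chicken liver and from bovine liver, each assayed at pH 7.2 by the group's earlier-reported inhibition procedure. Potency is expressed as an apparent inhibition constant, reported as log(1/Ki app).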

Dihydrofolate reductase [4] = target: T1, Dihydrofolate reductase; test: Inhibitory activity against chicken Dihydrofolate reductase at pH 7.2.; procedure, shortened: as §1

Row | SMILES | Ki (Dihydrofolate reductase [1]) | Ki (Dihydrofolate reductase [2]) | also measured
1 | COCCOc1c(OC)cc(Cc2cnc(N)nc2N)cc1OC [5-[3,5-Dimethoxy-4-(2-methoxy-ethoxy)-benzyl]-pyrimidine-2,4-diamine] | 229 µM | – | –
2 | Cc1cccc(Cc2cnc(N)nc2N)c1 | 19.1 µM | – | –
3 | COc1ccc(Cc2cnc(N)nc2N)cc1OC [Diaveridine] | 34.7 µM | 2.19 µM | –
4 | COCCOc1ccc(Cc2cnc(N)nc2N)cc1OCCOC | – | – | Ki (Dihydrofolate reductase [3]): 6.76 µM
5 | Nc1ccc(Cc2cnc(N)nc2N)cc1 | – | 11 µM | –
6 | CCCCCCOc1ccc(Cc2cnc(N)nc2N)cc1 | – | – | Ki (Dihydrofolate reductase [3]): 2.82 µM
7 | Nc1ncc(Cc2cccc(Cl)c2)c(N)n1 | 9.77 µM | 1.59 µM | –
8 | COc1ccc(Cc2cnc(N)nc2N)cc1 [5-(4-Methoxy-benzyl)-pyrimidine-2,4-diamine] | – | 4.47 µM | –
9 | CC(=O)Nc1ccc(Cc2cnc(N)nc2N)cc1[N+](=O)[O-] | – | 2.82 µM | –
10 | Nc1ncc(Cc2cccc(C(F)(F)F)c2)c(N)n1 | – | 1.66 µM | –
11 | Nc1ncc(Cc2cccc(I)c2)c(N)n1 | 16.2 µM | – | –
12 | COc1ccc(Cc2cnc(N)nc2N)cc1C(F)(F)F | 10.2 µM | – | –
13 | CN(C)c1ccc(Cc2cnc(N)nc2N)cc1 | 97.7 µM | 6.17 µM | –
14 | Nc1ncc(Cc2ccc(O)c(O)c2)c(N)n1 | – | 25.7 µM | –
15 | CC(=O)Nc1ccc(Cc2cnc(N)nc2N)cc1 | 55 µM | – | –
16 | NC(=O)COc1cccc(Cc2cnc(N)nc2N)c1 | – | – | Ki (Dihydrofolate reductase [3]): 5.37 µM
17 | Nc1ncc(Cc2ccccc2)c(N)n1 | 19.5 µM | – | –
18 | CCCCOCc1cccc(Cc2cnc(N)nc2N)c1 | 6.76 µM | – | –
19 | Cc1ccc(Cc2cnc(N)nc2N)cc1 | – | 5.37 µM | –
20 | Nc1ncc(Cc2ccc(Br)cc2)c(N)n1 | – | 3.8 µM | –
21 | CCCCCCCOc1ccc(Cc2cnc(N)nc2N)cc1 [5-(4-Heptyloxy-benzyl)-pyrimidine-2,4-diamine] | – | – | Ki (Dihydrofolate reductase [3]): 3.55 µM
22 | Nc1ncc(Cc2ccc(Cl)cc2)c(N)n1 | – | 2.51 µM | –
23 | Nc1ncc(Cc2ccc([N+](=O)[O-])cc2)c(N)n1 | 42.7 µM | 3.72 µM | –
24 | Nc1ncc(Cc2ccc(OC(F)(F)F)cc2)c(N)n1 | 55 µM | – | –
25 | Nc1ncc(Cc2ccc(F)cc2)c(N)n1 | 16.2 µM | 3.09 µM | –
26 | Nc1ncc(Cc2cccc(F)c2)c(N)n1 | 20 µM | – | –
27 | COCCOc1cccc(Cc2cnc(N)nc2N)c1 | – | – | Ki (Dihydrofolate reductase [3]): 2.63 µM; Ki (Dihydrofolate reductase [4]): 14.8 µM
28 | Nc1ncc(Cc2cccc(Br)c2)c(N)n1 | – | 1.55 µM | –
29 | COCCOc1ccc(Cc2cnc(N)nc2N)cc1 | – | – | Ki (Dihydrofolate reductase [3]): 4.9 µM
30 | Nc1ncc(Cc2cc(O)cc(O)c2)c(N)n1 | – | – | Ki (Dihydrofolate reductase [3]): 407 µM
